Experimental data taken from ChEMBL document CHEMBL2331476, “A novel semisynthetic flavonoid 7-O-galloyltaxifolin upregulates heme oxygenase-1 in RAW264.7 cells via MAPK/Nrf2 pathway” (J Med Chem, 2013).
Activity calls are given as the source filed them. The rule behind the calls is not given here.

Experiments:
[1] = target: T1, Nuclear factor erythroid 2-related factor 2 (Mus musculus) (UniProt Q60795); assay: Activation of Nrf2 in mouse RAW264.7 cells assessed as upregulation of Hmox1 gene expression at 10 to 50 uM after 6 hrs by real-time PCR analysis relative to GAPDH mRNA expression; type: cell-based
T1 sequence (whole entry): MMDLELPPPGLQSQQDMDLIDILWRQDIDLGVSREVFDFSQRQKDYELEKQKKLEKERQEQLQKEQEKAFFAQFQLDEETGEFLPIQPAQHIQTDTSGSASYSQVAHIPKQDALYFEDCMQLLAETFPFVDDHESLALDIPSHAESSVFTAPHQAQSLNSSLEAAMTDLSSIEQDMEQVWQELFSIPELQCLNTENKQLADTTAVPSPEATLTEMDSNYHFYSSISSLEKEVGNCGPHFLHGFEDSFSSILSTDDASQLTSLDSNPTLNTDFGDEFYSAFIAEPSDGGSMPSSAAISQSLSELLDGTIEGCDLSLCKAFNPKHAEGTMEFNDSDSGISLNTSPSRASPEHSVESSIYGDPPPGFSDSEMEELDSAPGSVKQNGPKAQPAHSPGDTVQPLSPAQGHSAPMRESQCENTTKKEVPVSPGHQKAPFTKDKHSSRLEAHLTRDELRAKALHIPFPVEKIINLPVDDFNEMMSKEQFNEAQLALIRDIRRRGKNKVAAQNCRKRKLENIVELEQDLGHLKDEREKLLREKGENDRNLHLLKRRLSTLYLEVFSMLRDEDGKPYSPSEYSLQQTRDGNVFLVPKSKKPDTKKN
Procedure, shortened: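 RAW264.7 cells treated 6 h in serum-free medium, 0.1% DMSO control. Total RNA (2 μg) reverse transcribed; TaqMan qPCR for Hmox1 and Gapdh, 40 cycles. Relative expression by 2^−ΔΔCT, normalized to Gapdh; mean ± SD of three experiments.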

RAW264.7 [2] = assay: Cytotoxicity against mouse RAW264.7 cells assessed as decreased cell viability at 10 uM after 6 hrs by MTT assay; type: cell-based; settings: raw264.7, 6 h
Procedure, shortened: (§1)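 Serum-starved RAW264.7 cells exposed 6 h at 10 or 50 μM; 0.1% DMSO control (100% viability), 1.5% Triton X-100 positive control. Cells washed and incubated 2 h at 37 °C with 0.5 mg/mL MTT in serum-free medium. Formazan dissolved in DMSO, A540 read, viability relative to DMSO-treated cells.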

RAW264.7 [3] = assay: Cytotoxicity against mouse RAW264.7 cells assessed as decreased cell viability at 50 uM after 6 hrs by MTT assay; type: cell-based; settings: raw264.7, 6 h; procedure, shortened: as §1
[4] = target: T1, Nuclear factor erythroid 2-related factor 2 (Mus musculus); assay: Activation of Nrf2 in mouse RAW264.7 cells assessed as upregulation of HO1 protein expression at 50 uM after 6 hrs by Western blotting analysis; type: cell-based
Procedure, shortened: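 HO-1 protein in whole-cell lysates (20 μg/lane) of serum-starved RAW264.7 cells after 6 h at 10-50 μM or 50 μM for 1-6 h in serum-free medium, 0.1% DMSO control. Chemiluminescent Western blot; HO-1 densitometry normalized to actin, mean of three experiments.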

[5] = target: T1, Nuclear factor erythroid 2-related factor 2 (Mus musculus); assay: Activation of Nrf2 in mouse RAW264.7 cells assessed as upregulation of Hmox1 gene expression at 50 uM after 6 hrs by real-time PCR analysis relative to GAPDH mRNA expression; type: cell-based
Procedure, shortened: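 Serum-starved RAW264.7 cells were exposed for 6 h in serum-free medium against a 0.1% DMSO control. Total RNA (2 μg) was reverse-transcribed, then TaqMan qPCR run for Hmox1 and Gapdh over 40 cycles. Crossing points were taken by second-derivative maximum, and fold change calculated by the 2^−ΔΔCT method normalized to Gapdh. Mean ± SD of three experiments.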

[6] = target: T1, Nuclear factor erythroid 2-related factor 2 (Mus musculus); assay: Activation of Nrf2 in mouse RAW264.7 cells assessed as nuclear accumulation at 50 uM after 3 hrs by Western blotting analysis; type: cell-based
Procedure, shortened: (§2)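 RAW264.7 cells (passage 5−25) seeded at 1 × 10⁵ cells/cm², switched to serum-free medium after 8 h, left overnight, then treated 3 h in serum-free medium; 0.1% DMSO vehicle control. Cells were swollen in hypotonic HEPES/NP-40 buffer for the cytosolic fraction and nuclei extracted in high-salt buffer. Blots loaded 30 μg/lane, Nrf2 densitometry normalized to actin, mean of three experiments.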

[7] = target: T1, Nuclear factor erythroid 2-related factor 2 (Mus musculus); assay: Activation of Nrf2 in mouse RAW264.7 cells assessed as cytosolic accumulation at 50 uM after 3 hrs by Western blotting analysis; type: cell-based; procedure, shortened: as §2
RAW264.7 [8] = assay: Drug uptake in mouse RAW264.7 cells measured per 10^6 cells at 50 uM after 3 hrs; type: ADME, cell-based; settings: raw264.7, 3 h
Procedure, shortened: (§3)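 Cells given 50 μM for up to 6 h, then scraped, washed twice in PBS and sonicated in methanol with 5% acetic acid. Supernatant analysed by UPLC on a phenyl column (water/1% acetic acid/methanol to methanol gradient, 35 °C) with negative ESI-QqTOF MS. Contents expressed as nmol per 10⁶ cells.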

RAW264.7 [9] = assay: Drug uptake in mouse RAW264.7 cells at 50 uM after 10 mins; type: ADME, cell-based; settings: raw264.7, 10 min; procedure, shortened: as §3
RAW264.7 [10] = assay: Drug uptake in mouse RAW264.7 cells measured per 10^6 cells at 50 uM after 6 hrs; type: ADME, cell-based; settings: raw264.7, 6 h; procedure, shortened: as §3
RAW264.7 [11] = assay: Stability in mouse RAW264.7 cells assessed as gallic acid level at 50 uM after 6 hrs by HPLC/MS analysis; type: ADME, cell-based; settings: raw264.7, 6 h
[12] = target: MAP kinase p38 (Homo sapiens) (UniProt O15264+Q15759+Q16539+P53778); assay: Activation of p38MAPK in mouse RAW264.7 cells assessed as phosphorylation at Thr180/Tyr182 at 5 uM after 30 mins by Western blotting analysis; type: cell-based
Procedure, shortened: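 Serum-starved RAW264.7 cells were treated 30 min with 5 μM anisomycin in serum-free medium. Whole-cell lysate was made in Tris/NaCl/SDS/NP-40/Triton buffer with phosphatase and protease inhibitors, pH 7.4, and 35 μg/lane run on 10% SDS-PAGE. Blots were probed for p38 dually phosphorylated at Thr180/Tyr182 versus total p38, with chemiluminescent detection.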

O=C1c2c(O)cc(O)cc2O[C@H](c2ccc(O)c(O)c2)[C@H]1O [(+)-TAXIFOLIN] was tested, and the Activity [1] was “inactive”, the Activity (RAW264.7 [2]) was “Non-toxic” and the Activity (RAW264.7 [3]) was “Non-toxic”. It also gave a fold change (FC) [4] of 1.
With O=C(O)c1cc(O)c(O)c(O)c1 [GALLIC ACID] the fold change (FC) [5] was 1.5, the Activity (RAW264.7 [3]) was 76% and the fold change (FC) [4] was 1.5.
In the case of O=c1c(O[C@@H]2O[C@H](CO)[C@@H](O)[C@H](O)[C@H]2O)c(-c2ccc(O)c(O)c2)oc2cc(O)cc(O)c12 [ISOQUERCETIN], the Activity [1] is reported as “inactive”, the Activity (RAW264.7 [2]) is reported as “Non-toxic” and the Activity (RAW264.7 [3]) is reported as “Non-toxic”. It also gave a fold change (FC) [4] of 1.
O=c1c(O)c(-c2ccc(O)c(O)c2)oc2cc(O)cc(O)c12 [QUERCETIN] was tested, and the fold change (FC) [5] was 4.3, the Activity [6] was “Active” and the Activity (RAW264.7 [2]) was “Non-toxic”. For the same compound, the Activity [7] was “Active”, the Activity (RAW264.7 [3]) was “Non-toxic” and the fold change (FC) [4] was 1.9.
In the case of O=C(Oc1cc(O)c2c(=O)c(O)c(-c3ccc(O)c(O)c3)oc2c1)c1cc(O)c(O)c(O)c1, the Drug uptake (RAW264.7 [8]) is reported as 8.08 nmol.
For O=C(Oc1c(-c2ccc(O)c(O)c2)oc2cc(O)cc(O)c2c1=O)c1cc(O)c(O)c(O)c1, the Activity [1] was “inactive”, the Drug uptake (RAW264.7 [9]) was 85% and the Drug uptake (RAW264.7 [10]) was 1.8 nmol. For the same compound, the Drug uptake (RAW264.7 [8]) was 1.75 nmol, the Activity (RAW264.7 [3]) was 79% and the Stability (RAW264.7 [11]) was “Stable”. For the same compound, the fold change (FC) [4] was 0.9.
With COc1ccc(C[C@H]2NC[C@H](O)[C@H]2OC(C)=O)cc1 the Activity [12] was “Active”.
